Experimental findings from ChEMBL document CHEMBL3745654, “N-Alkylated arylsulfonamides of (aryloxy)ethyl piperidines: 5-HT(7) receptor selectivity versus multireceptor profile” (Bioorg Med Chem, 2016) are described below.

For orientation: Kb means the equilibrium dissociation constant of an antagonist, usually derived from a functional assay. As a reminder, the Ki is the dissociation constant of the complex between target and ligand, obtained from inhibition or displacement. The low end stands for higher affinity, the high end for lower affinity. As a reminder, the half-life is the time needed for the level to fall by half in the phase considered. A word on the inhibition: it is the drop in the measured response relative to a control, in per cent.

Molecules are shown by their SMILES. Active and inactive are the calls of the source.

In data set [1] the target is 5-hydroxytryptamine receptor 7 (Homo sapiens, UniProt P34969). The data set can be described thus: Antagonist activity at human 5-HT7B receptor expressed in HEK293 cells assessed as inhibition of 5-carboxamidotryptamine-induced cAMP production. In kind it is functional, cell-based. Summed up: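 HEK293 cells stably expressing human 5-HT7b receptor. Compound's ability to inhibit cAMP production induced by 10 nM 5-CT was measured in triplicate at 8 concentrations (10^-11 to 10^-4 M). Kb = IC50/(1 + A/EC50), where A is agonist concentration.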

Data set [2] has as its target T1, Adrenergic receptor alpha-1 (Rattus norvegicus, UniProt P15823+P23944+P43140).
T1 sequence (P15823 whole entry): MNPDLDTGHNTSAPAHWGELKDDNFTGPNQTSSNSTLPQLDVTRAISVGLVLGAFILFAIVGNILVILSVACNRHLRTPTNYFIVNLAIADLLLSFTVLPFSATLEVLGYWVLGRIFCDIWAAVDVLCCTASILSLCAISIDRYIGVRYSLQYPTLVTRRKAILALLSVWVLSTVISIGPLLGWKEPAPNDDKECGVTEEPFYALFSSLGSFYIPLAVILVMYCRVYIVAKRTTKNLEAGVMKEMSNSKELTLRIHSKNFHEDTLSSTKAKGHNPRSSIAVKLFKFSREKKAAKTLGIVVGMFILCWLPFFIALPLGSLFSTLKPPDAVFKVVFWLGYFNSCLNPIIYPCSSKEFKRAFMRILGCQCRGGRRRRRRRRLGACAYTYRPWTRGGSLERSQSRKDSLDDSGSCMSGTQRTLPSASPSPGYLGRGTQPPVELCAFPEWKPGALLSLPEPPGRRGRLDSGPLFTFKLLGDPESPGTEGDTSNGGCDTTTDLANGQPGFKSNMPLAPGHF
T1 sequence (P23944 whole entry): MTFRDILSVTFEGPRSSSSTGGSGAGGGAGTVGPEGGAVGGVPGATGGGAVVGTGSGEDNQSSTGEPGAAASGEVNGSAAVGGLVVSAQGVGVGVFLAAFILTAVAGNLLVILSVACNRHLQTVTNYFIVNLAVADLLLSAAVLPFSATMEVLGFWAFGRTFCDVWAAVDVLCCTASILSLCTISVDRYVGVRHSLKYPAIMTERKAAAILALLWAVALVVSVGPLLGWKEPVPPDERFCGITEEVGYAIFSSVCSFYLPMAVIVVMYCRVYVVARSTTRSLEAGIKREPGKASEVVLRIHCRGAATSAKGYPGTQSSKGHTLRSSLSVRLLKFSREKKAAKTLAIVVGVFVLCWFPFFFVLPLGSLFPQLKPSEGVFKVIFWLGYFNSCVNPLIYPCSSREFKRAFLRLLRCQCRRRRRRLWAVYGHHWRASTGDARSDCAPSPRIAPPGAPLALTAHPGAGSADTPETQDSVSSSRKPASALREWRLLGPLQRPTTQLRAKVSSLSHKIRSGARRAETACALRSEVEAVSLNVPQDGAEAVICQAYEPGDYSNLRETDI
T1 sequence (P43140 whole entry): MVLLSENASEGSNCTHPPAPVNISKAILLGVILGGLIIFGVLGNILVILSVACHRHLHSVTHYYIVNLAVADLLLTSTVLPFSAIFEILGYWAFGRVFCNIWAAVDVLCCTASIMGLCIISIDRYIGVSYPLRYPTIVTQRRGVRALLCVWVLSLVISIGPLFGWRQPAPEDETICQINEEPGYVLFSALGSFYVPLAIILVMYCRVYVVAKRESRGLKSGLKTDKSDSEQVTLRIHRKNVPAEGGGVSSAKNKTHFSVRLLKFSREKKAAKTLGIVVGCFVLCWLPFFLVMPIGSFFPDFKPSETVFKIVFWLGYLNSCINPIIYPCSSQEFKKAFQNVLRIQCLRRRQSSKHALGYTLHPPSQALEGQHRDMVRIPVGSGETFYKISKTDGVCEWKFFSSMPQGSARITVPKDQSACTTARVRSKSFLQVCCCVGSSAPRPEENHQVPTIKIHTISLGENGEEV
The data set can be described thus: Displacement of [3H]-Prazosin form rat cerebral cortex alpha-1 adrenergic receptor after 60 mins by scintillation counting method. In kind it is tissue-based. The gist of the method: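 Rat cerebral cortex membranes incubated with [3H]-prazosin (22 Ci/mmol; 0.6 nM). Compound tested at seven or eight concentrations (1 nM upward). Ki calculated by Cheng–Prusoff.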
On the technique in general: Loss of bound radioactivity is the signal in a displacement assay; it reports binding, not function.

Data set [3] is described as follows: Metabolic stability in mouse liver microsomes assessed as retention time of compound at 20 uM at pH 7.4 incubated for 15 mins by UPLC/MS analysis in presence of NADPH. In kind it is ADME. The following applies: pH 7.4, 0.25 h. Summed up:
(§1)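 Compound (20 µM) incubated with mouse liver microsomes (0.2 mg/ml) in 100 mM potassium phosphate, pH 7.4, 37 °C. Reaction started with NADPH-regenerating system; blank without NADPH run in parallel. Sampling at 5, 15, 30 and 60 min (some to 120 min), in duplicate. Levallorphan internal standard; UPLC/MS quantitation. t1/2 from ln % remaining vs time.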

Data set [4] can be described thus: Half life in mouse liver microsomes at 20 uM at pH 7.4 incubated for 15 mins by UPLC/MS analysis in presence of NADPH. Format: ADME. The gist of the method:
as §1

Data set [5] deals with T2, Muscarinic acetylcholine receptor M1 (Homo sapiens) (UniProt P11229).
T2 sequence (whole entry): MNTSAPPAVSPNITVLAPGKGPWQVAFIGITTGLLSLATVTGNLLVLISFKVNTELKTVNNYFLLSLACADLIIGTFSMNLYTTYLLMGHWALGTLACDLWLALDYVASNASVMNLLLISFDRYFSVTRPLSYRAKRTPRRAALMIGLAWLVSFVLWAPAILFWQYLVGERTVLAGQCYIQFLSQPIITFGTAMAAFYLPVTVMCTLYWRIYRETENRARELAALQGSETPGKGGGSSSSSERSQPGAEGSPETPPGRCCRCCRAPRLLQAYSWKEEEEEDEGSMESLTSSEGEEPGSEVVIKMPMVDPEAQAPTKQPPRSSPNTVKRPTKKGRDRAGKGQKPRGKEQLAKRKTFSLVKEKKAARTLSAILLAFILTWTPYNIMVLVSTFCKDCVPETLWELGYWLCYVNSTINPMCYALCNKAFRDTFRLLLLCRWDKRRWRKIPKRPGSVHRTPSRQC
The data set can be described thus: Displacement of [3H]-pirenzepine from human recombinant muscarinic M1 receptor expressed in CHO cells at 1 uM after 60 mins by Scintillation counting method. Format: cell-based.

Data set [6] relates to Rattus norvegicus. The data set can be described thus: Pro-cognitive effect in ip dosed Sprague-Dawley rat assessed as amelioration of PCP-induced memory deficit dosed 1 hr and 15 mins before familiarization phase by novel object recognition test. To be noted: for minimal effective dose: read-out: MED. Format: functional. The gist of the method:
(§2)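 Male Sprague–Dawley rats (~250 g), 7–12 per group, PCP-induced deficit model. Compounds ip 1 h and 15 min before T1. Day 1: 5-min arena habituation. Day 2: two 3-min trials 1 h apart, with two identical objects, then one replaced by a novel object. Exploration and distance video-tracked; discrimination index computed; ANOVA with Newman–Keuls.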

The subject of data set [7] is Rattus norvegicus. The data set can be described thus: Effect on exploratory activity in PCP-treated Sprague-Dawley rat at 1 mg/kg, ip dosed 1 hr and 15 mins before familiarization phase by novel object recognition test. Format: functional, organism-based. Summed up: as §2

Chain of 5-hydroxytryptamine receptor 7 (P34969 whole entry): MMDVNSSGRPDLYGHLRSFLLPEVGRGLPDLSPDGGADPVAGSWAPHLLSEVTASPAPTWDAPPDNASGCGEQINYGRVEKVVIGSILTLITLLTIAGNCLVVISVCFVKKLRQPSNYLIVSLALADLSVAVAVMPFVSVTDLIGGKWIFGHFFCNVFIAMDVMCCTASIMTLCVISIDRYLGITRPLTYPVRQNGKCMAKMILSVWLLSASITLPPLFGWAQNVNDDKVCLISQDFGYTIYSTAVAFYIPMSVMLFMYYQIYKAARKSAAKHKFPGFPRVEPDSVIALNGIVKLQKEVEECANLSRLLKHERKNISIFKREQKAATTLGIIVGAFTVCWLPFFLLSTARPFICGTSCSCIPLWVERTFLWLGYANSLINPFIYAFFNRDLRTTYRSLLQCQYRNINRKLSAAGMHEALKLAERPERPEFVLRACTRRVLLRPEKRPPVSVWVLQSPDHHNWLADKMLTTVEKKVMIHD

For `CN(C1CCN(CCOc2ccccc2C(C)(C)C)CC1)S(=O)(=O)c1cnn(C)c1`, the antagonist equilibrium constant (Kb) in data set [1] is 82 nM. This compound also returned a Ki in data set [2] greater than 300 nM. In data set [3], the Retention_time amounted to 5.22 min. The half-life at 20 µM in data set [4] turned out to be 20 min. In data set [5], the inhibition was less than 17%.
Regarding `Cn1cc(S(=O)(=O)N(CC2CC2)C2CCN(CCOc3ccccc3C(C)(C)C)CC2)cn1`, the antagonist dissociation constant (Kb) in data set [1] was determined as 64 nM. The Ki in data set [2] is on record as greater than 300 nM. Further, in data set [6], the Activity entry is “Dose-dependent effect” and the minimal effective dose was determined as 1 mg/kg. The outcome in data set [7] was inactive. In data set [3], the Retention_time was determined as 5.74 min. Also, the half-life at 20 µM in data set [4] turned out to be 44.5 min. Also, the inhibition in data set [5] is less than 17%.
Take `CN(C1CCN(CCOc2ccccc2-c2ccccc2)CC1)S(=O)(=O)c1cnn(C)c1`: the Kb in data set [1] was found to be 41 nM. Besides, the inhibition constant (Ki) in data set [2] is given as greater than 300 nM. Further, the Retention_time in data set [3] amounted to 4.88 min. Besides, the half-life at 20 µM in data set [4] was determined as 26.2 min. Moreover, the inhibition in data set [5] was less than 17%.
For `Cn1cc(S(=O)(=O)N(CC2CC2)C2CCN(CCOc3ccccc3-c3ccccc3)CC2)cn1`, in data set [1], the Kb was 79 nM. Also, in data set [2], the inhibitory constant (Ki) is given as greater than 300 nM. Moreover, in data set [6], the Activity entry was “Dose-dependent effect” and the minimal effective dose is 1 mg/kg. Further, the outcome in data set [7] was inactive. Moreover, in data set [3], the Retention_time amounted to 5.46 min. Also, in data set [4], the half-life at 20 µM was 62 min. The inhibition in data set [5] was less than 17%.
